# Results: publication PMC6645658 (ACS Omega, 2017)
# Experiment: In vivo rat BBB penetration
# In short: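 Rats were dosed iv, and plasma and brain tissue were sampled at 0.25 h after dosing. Plasma concentration is in ng/mL and brain concentration in ng/g. Kp-unbound was derived using the unbound fractions measured in rat plasma and rat brain tissue, and was used to judge blood-brain barrier penetration.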
structure (smiles),measurement,setting,value
"COc1ccsc1CNCC[C@@]1(c2ccccn2)CCOC2(CCCC2)C1 [TRV130, [(3-methoxythiophen-2-yl)methyl]({2-[(9R)-9-(pyridine-2yl)-6-oxaspiro-[4,5]decan-9-yl]ethyl})amine]",concentration at 0.25 h,"brain, iv",315 ng/g
same,Kp at 0.25 h,"brain/plasma, intravenous",0.936
